Test results reported in ChEMBL document CHEMBL1165970, “Design, synthesis and biological evaluation of trans 2-(thiophen-2-yl)vinyl heteroaromatic iodides” (2010).

How the values were obtained:
[1] = test system: MCF7; test: Growth inhibition of human MCF7 cells after 3 days by MTT assay; assay type: functional; conditions: MCF7, 72 h
In short: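 MCF-7 mammary adenocarcinoma cells were grown in DMEM (1.0 g/L D-glucose) with 10% heat-inactivated FBS, 2 mM L-alanyl-L-glutamine and penicillin-streptomycin at 37 °C under 5% CO2. Compounds were added 24 h after plating (0.01–100 µM final), with untreated controls. After 3 days, MTT was read at 570 nm; each value is the mean of 8 wells. GI50 was calculated per NCI, 100×(T−T0)/(C−T0)=50.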

[2] = test system: LNCaP; test: Growth inhibition of human LNCAP cells after 3 days by MTT assay; assay type: functional; conditions: 72 h
In short: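 LNCap prostate adenocarcinoma cells were grown in RPMI 1640 with 10% heat-inactivated FBS, 2 mM L-alanyl-L-glutamine and penicillin-streptomycin at 37 °C under 5% CO2. Cells were plated, then treated 24 h later at 0.01–100 µM final against untreated controls. MTT was read at 570 nm after 3 days, averaging 8 wells. GI50 was derived by the NCI formula 100×(T−T0)/(C−T0)=50.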

Compound | GI50 [1] [µM] | GI50 [2] [µM] | LC50 [2] [µM] | LC50 [1] [µM]
Cn1c(/C=C/c2cccc[n+]2C)cc2ccccc21 | 15.1 | – | – | –
Cn1cc[n+](C)c1/C=C/c1ccc(-c2cccs2)s1 | 4.68 | 6.03 | – | –
Cn1cccc1/C=C/c1n(C)cc[n+]1C | 100 | – | – | –
Cn1cc[n+](C)c1/C=C/c1ccc(Br)s1 | 14.5 | – | – | –
C[n+]1ccccc1/C=C/c1ccc(-c2ccccc2)s1 | 8.32 | 33.9 | – | –
Cn1cc[n+](C)c1/C=C/c1ccc(-c2ccccc2)s1 | 1.45 | 8.32 | – | –
C[n+]1ccccc1/C=C/c1cc(-c2ccccc2)cs1 | 0.525 | 7.59 | 69.2 | 77.6
Cn1cc[n+](C)c1/C=C/c1cc(-c2ccccc2)cs1 | 1 | 20 | – | –
